Legend:
Human alphaherpesvirus 3 [1] = test: Antiviral activity against […] expressing thymidine kinase infected in HEL cells assessed as reduction of virus plaque formation after 4 days; type: functional, cell-based; conditions: Human alphaherpesvirus 3, strain Oka vaccine, 96 h
[2] = system: Human immunodeficiency virus 1; test: Antiviral activity against HIV1 infected in human CEM cells assessed as inhibition of virus-induced cytopathic effect after 4 days; type: functional, organism-based; conditions: Human immunodeficiency virus 1, CCRF-CEM, 96 h
Outline: (§1)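 CEM T-lymphocytes (~3 × 10^5 cells/ml) were infected with HIV-1 IIIB or HIV-2 ROD at ~100 CCID50, then immediately plated with a range of compound concentrations. Giant cell formation was scored microscopically after 4 days at 37 °C. Cytostatic activity was tested in parallel in uninfected CEM cells.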

[3] = Cytotoxicity against human HEL cells assessed as minimum compound concentration required to causes microscopically detectable alteration of normal cell morphology; type: cell-based
Outline: (§2)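 Confluent, non-proliferating cell cultures were exposed to the compounds. The endpoint was the minimum concentration producing a microscopically detectable alteration of normal cell morphology.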

Influenza A virus [4] = test: Antiviral activity against Influenza A virus H1N1 infected in MDCK cells assessed as reduction visual scoring of virus-induced cytopathogenicity after 4 days; type: functional, organism-based; conditions: 96 h
Outline: (§3)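 MDCK monolayers infected with 100 CCID50 of influenza A (H1N1 or H3N2) or influenza B, with varying compound concentrations. Cytopathicity read when untreated infected controls reached complete CPE.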

Sindbis virus = test: Antiviral activity against Sindbis virus infected in african green monkey Vero cells assessed as inhibition of virus-induced cytopathogenicity after 4 days; type: functional, organism-based; conditions: 96 h
Outline: (§4)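 Confluent HEL, Vero or HeLa monolayers were inoculated with 100 CCID50 of virus in the presence of varying concentrations of compound. Cytopathicity was scored when it reached completion in untreated, virus-infected control cultures.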

[5] = system: Respiratory syncytial virus; test: Antiviral activity against Respiratory syncytial virus infected in human HeLa cells assessed as inhibition of virus-induced cytopathogenicity after 4 days; type: functional, organism-based; conditions: 96 h; outline: as §4
Plasmodium falciparum [6] = test: Resistant factor, ratio of IC50 for chloroquine-resistant Plasmodium falciparum K1 to IC50 for chloroquine-sensitive Plasmodium falciparum 3D7; type: functional
Outline: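 Resistance factor computed as IC50 against K1 divided by IC50 against 3D7, both from the [3H]hypoxanthine incorporation assay.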

[7] = system: Vesicular stomatitis virus; test: Antiviral activity against Vesicular stomatitis virus infected in HeLa cells assessed as inhibition of virus-induced cytopathogenicity after 4 days; type: functional, organism-based; conditions: 96 h
Outline: (§5)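 Confluent HEL or HeLa monolayers infected with 100 CCID50 of virus in the presence of varying compound concentrations.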

Plasmodium falciparum [8] = test: Antiplasmodial activity chloroquine-sensitive Plasmodium falciparum 3D7 infected in human A+ erythrocytes assessed as inhibition of [3H]-hypoxanthine incorporation after 24 hrs by scintillation counting; type: functional, organism-based
[9] = Inhibition of beta-hematin formation assessed as Ferriprotoporphyrin IX biomineralisation at 1 mg/ml after 24 hrs; type: functional
Outline: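 Hemin chloride (0.5 mg/ml in DMSO) mixed with 0.5 M sodium acetate buffer pH 4.4 and drug or solvent control, incubated 37 °C for 24 h. Pellet washed with DMSO to remove unreacted hemin, dissolved in 0.1 N NaOH, absorbance read at 405 nm; percent inhibition relative to control. Highest concentration tested 1 mg/ml.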

Human respirovirus 3 = test: Antiviral activity against Parainfluenza-3 virus infected in african green monkey Vero cells assessed as inhibition of virus-induced cytopathogenicity after 4 days; type: functional, organism-based; conditions: Human respirovirus 3, Vero, 96 h; outline: as §4
[10] = Cytotoxicity against african green monkey Vero cells assessed as minimum compound concentration required to causes microscopically detectable alteration of normal cell morphology; type: cell-based; conditions: chlorocebus sabaeus; outline: as §2
Influenza A virus [11] = test: Antiviral activity against Influenza A virus H3N2 infected in MDCK cells assessed as reduction visual scoring of virus-induced cytopathogenicity after 4 days; type: functional, organism-based; conditions: 96 h; outline: as §3
Influenza B virus [12] = test: Antiviral activity against Influenza B virus infected in MDCK cells assessed as reduction visual scoring of virus-induced cytopathogenicity after 4 days; type: functional, organism-based; conditions: 96 h; outline: as §3
Human alphaherpesvirus 3 [13] = test: Antiviral activity against thymidine kinase-deficient […] infected in HEL cells assessed as reduction of virus plaque formation after 4 days; type: functional, organism-based; conditions: Human alphaherpesvirus 3, 07-1, HEL, 96 h
[14] = Cytotoxicity against MDCK cells assessed as minimum compound concentration required to causes microscopically detectable alteration of normal cell morphology; type: cell-based, Canis lupus familiaris; conditions: dog; outline: as §2
Coxsackievirus B4 [15] = test: Antiviral activity against Coxsackie virus B4 infected in african green monkey Vero cells assessed as inhibition of virus-induced cytopathogenicity after 4 days; type: functional, organism-based; conditions: Enterovirus B, 96 h; outline: as §4
Human betaherpesvirus 5 [16] = test: Antiviral activity against Cytomegalovirus AD-169 infected in HEL cells assessed as inhibition of virus plaque formation after 4 days; type: functional, organism-based; conditions: Human betaherpesvirus 5, AD169, HEL, 96 h
Human betaherpesvirus 5 [17] = test: Antiviral activity against Human cytomegalovirus Davis infected in HEL cells assessed as inhibition of virus plaque formation after 4 days; type: functional, organism-based; conditions: Human betaherpesvirus 5, Davis, 96 h
Influenza A virus [18] = test: Antiviral activity against Influenza A virus H1N1 infected in MDCK cells assessed as inhibition of virus-induced cytopathogenicity after 4 days by colorimetric formazan-based MTS assay; type: functional, organism-based; conditions: 96 h
[19] = Cytotoxicity against cat CRFK cells assessed as cell viability by colorimetric formazan-based MTS assay; parameters: species or system Felis catus; conditions: crfk
[20] = system: Mammalian orthoreovirus 1; test: Antiviral activity against Reovirus-1 infected in african green monkey Vero cells assessed as inhibition of virus-induced cytopathogenicity after 4 days; type: functional, organism-based; conditions: Mammalian orthoreovirus 1, Vero, 96 h; outline: as §4
Felid alphaherpesvirus 1 = test: Antiviral activity against Feline herpesvirus infected in cat CRFK cells assessed as inhibition of virus-induced cytopathic effect after 4 days by colorimetric formazan-based MTS assay; type: functional, organism-based; conditions: Felid alphaherpesvirus 1, CRFK, 96 h
[21] = Selectivity index, ratio of CC50 for MDCK cells to IC50 for chloroquine-resistant Plasmodium falciparum K1; type: functional
Outline: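 Selectivity index computed as MTS-based CC50 on MDCK cells divided by IC50 against P. falciparum K1.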

Punta Toro virus = test: Antiviral activity against Punta Toro virus infected in african green monkey Vero cells assessed as inhibition of virus-induced cytopathogenicity after 4 days; type: functional, organism-based; conditions: 96 h; outline: as §4
Influenza B virus [22] = test: Antiviral activity against Influenza B virus infected in MDCK cells assessed as inhibition of virus-induced cytopathogenicity after 4 days by colorimetric formazan-based MTS assay; type: functional, organism-based; conditions: 96 h
Human alphaherpesvirus 1 [23] = test: Antiviral activity against HSV1 KOS infected in HEL cells assessed as inhibition of virus-induced cytopathogenicity after 4 days; type: functional, organism-based; conditions: Human alphaherpesvirus 1, KOS, 96 h; outline: as §5
Coxsackievirus B4 [24] = test: Antiviral activity against Coxsackie virus B4 infected in human HeLa cells assessed as inhibition of virus-induced cytopathogenicity after 4 days; type: functional, organism-based; conditions: Enterovirus B, 96 h; outline: as §4
[25] = system: Vesicular stomatitis virus; test: Antiviral activity against Vesicular stomatitis virus infected in HEL cells assessed as inhibition of virus-induced cytopathogenicity after 4 days; type: functional, organism-based; conditions: 96 h; outline: as §5
Influenza A virus [26] = test: Antiviral activity against Influenza A virus H3N2 infected in MDCK cells assessed as inhibition of virus-induced cytopathogenicity after 4 days by colorimetric formazan-based MTS assay; type: functional, organism-based; conditions: 96 h
Human alphaherpesvirus 2 = test: Antiviral activity against HSV2 G infected in HEL cells assessed as inhibition of virus-induced cytopathogenicity after 4 days; type: functional, organism-based; conditions: Human alphaherpesvirus 2, strain G, 96 h; outline: as §4
MDCK = test: Cytotoxicity against MDCK cells assessed as cell viability by colorimetric formazan-based MTS assay; parameters: species or system Canis lupus familiaris; conditions: dog, mdck
Outline: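 Cytotoxicity on MDCK cells; 50% cytotoxic concentration from cell viability measured by colorimetric formazan-based MTS assay.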

[27] = system: Feline infectious peritonitis virus; test: Antiviral activity against FIPV infected in cat CRFK cells assessed as inhibition of virus-induced cytopathic effect after 4 days by colorimetric formazan-based MTS assay; type: functional, cell-based; conditions: Alphacoronavirus 1, CRFK, 96 h
[28] = system: Human immunodeficiency virus 2; test: Antiviral activity against HIV2 infected in human CEM cells assessed as inhibition of virus-induced cytopathic effect after 4 days; type: functional, organism-based; conditions: Human immunodeficiency virus 2, CCRF-CEM, 96 h; outline: as §1
HeLa = test: Cytotoxicity against human HeLa cells assessed as cell viability by colorimetric formazan-based MTS assay
[29] = Cytotoxicity against human HeLa cells assessed as minimum compound concentration required to causes microscopically detectable alteration of normal cell morphology; type: cell-based; outline: as §2
Plasmodium falciparum [30] = test: Antiplasmodial activity chloroquine-resistant Plasmodium falciparum K1 infected in human A+ erythrocytes assessed as inhibition of [3H]-hypoxanthine incorporation after 24 hrs by scintillation counting; type: functional, organism-based
Human alphaherpesvirus 1 [31] = test: Antiviral activity against thymidine kinase-deficient acyclovir-resistant HSV1 KOS infected in HEL cells assessed as inhibition of virus-induced cytopathogenicity after 4 days; type: functional, organism-based; conditions: Human alphaherpesvirus 1, KOS, 96 h; outline: as §5

Row | SMILES | EC50 (Human alphaherpesvirus 3 [1]) [µM] | EC50 [2] [µM] | MCC [3] [µM] | EC50 (Influenza A virus [4]) [µM] | EC50 (Sindbis virus) [µM] | EC50 [5] [µM] | Ratio IC50 (Plasmodium falciparum [6]) | EC50 [7] [µM] | IC50 (Plasmodium falciparum [8]) [µM] | inhibition [9] [%] | EC50 (Human respirovirus 3) [µM] | MCC [10] [µM] | EC50 (Influenza A virus [11]) [µM] | EC50 (Influenza B virus [12]) [µM] | EC50 (Human alphaherpesvirus 3 [13]) [µM] | MCC [14] [µM] | EC50 (Coxsackievirus B4 [15]) [µM] | EC50 (Human betaherpesvirus 5 [16]) [µM] | EC50 (Human betaherpesvirus 5 [17]) [µM] | EC50 (Influenza A virus [18]) [µM] | further results
1 | CCOC(=O)c1c(C)nc(NCCCNc2ccnc3cc(Cl)ccc23)nc1C | 9.62 | > 2 | ≥ 100 | > 4 | > 100 | > 100 | 2.548 | > 100 | 0.0631 | 66 | > 100 | > 100 | > 4 | > 4 | > 20 | 20 | > 100 | 8.94 | 8.18 | > 4 | CC50 [19]: > 100 µM; EC50 [20]: > 100 µM; EC50 (Felid alphaherpesvirus 1): > 100 µM; Ratio CC50/IC50 [21]: 361.89; EC50 (Punta Toro virus): > 100 µM; EC50 (Influenza B virus [22]): > 4 µM; EC50 (Human alphaherpesvirus 1 [23]): > 100 µM; EC50 (Coxsackievirus B4 [24]): > 100 µM; EC50 [25]: > 100 µM; EC50 (Influenza A virus [26]): > 4 µM; EC50 (Human alphaherpesvirus 2): > 100 µM; CC50 (MDCK): 58.2 µM; EC50 [27]: > 100 µM; EC50 [28]: > 2 µM; CC50 (HeLa): 17.5 µM; MCC [29]: > 100 µM; IC50 (Plasmodium falciparum [30]): 0.161 µM; EC50 (Human alphaherpesvirus 1 [31]): > 100 µM
2 | Cc1nc(NCCCNc2ccnc3cc(Cl)ccc23)nc(-c2cccc([N+](=O)[O-])c2)c1C(=O)OC(C)C | 4 | > 2 | 20 | > 0.16 | > 20 | > 4 | 0.385 | > 4 | 0.599 | 79 | > 20 | 100 | > 0.16 | > 0.16 | > 4 | 0.8 | > 20 | > 4 | > 4 | > 0.16 | CC50 [19]: 7.7 µM; EC50 [20]: > 20 µM; EC50 (Felid alphaherpesvirus 1): > 4 µM; Ratio CC50/IC50 [21]: 2.1; EC50 (Punta Toro virus): > 20 µM; EC50 (Influenza B virus [22]): > 0.16 µM; EC50 (Human alphaherpesvirus 1 [23]): > 4 µM; EC50 (Coxsackievirus B4 [24]): > 4 µM; EC50 [25]: > 4 µM; EC50 (Influenza A virus [26]): > 0.16 µM; EC50 (Human alphaherpesvirus 2): > 4 µM; CC50 (MDCK): 0.5 µM; EC50 [27]: > 4 µM; EC50 [28]: > 10 µM; CC50 (HeLa): 1.04 µM; MCC [29]: 20 µM; IC50 (Plasmodium falciparum [30]): 0.231 µM; EC50 (Human alphaherpesvirus 1 [31]): > 4 µM

— ChEMBL document CHEMBL2021854, “2-Aminopyrimidine based 4-aminoquinoline anti-plasmodial agents. Synthesis, biological activity, structure-activity relationship and mode of action studies” (Eur J Med Chem, 2012)
